# Source: ChEMBL document CHEMBL1821587, “Synthesis, antibacterial activities and molecular docking studies of Schiff bases derived from N-(2/4-benzaldehyde-amino) phenyl-N'-phenyl-thiourea” (Bioorg Med Chem, 2011)
# Columns and labels:
# [1] = test system: Escherichia coli; assay: Antibacterial activity against Escherichia coli ATCC 35218 after 24 hrs by MTT assay; type: functional; settings: ATCC 35218, 24 h
# How it was run: (§1)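 MICs by broth microdilution in Mueller-Hinton medium. Compounds were taken from a 100 μg/mL DMSO stock into sterile medium and serially diluted. Inoculum about 10⁵ cfu/mL, incubated 37 °C for 24 h, and MIC read visually. MTT (2 mg/mL in PBS pH 7.4) was then added for 4–5 h at room temperature, dye extracted with acidified isopropanol for 12 h, OD read at 550 nm.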
# [2] = test system: Pseudomonas aeruginosa; assay: Antibacterial activity against Pseudomonas aeruginosa ATCC 13525 after 24 hrs by MTT assay; type: functional; settings: ATCC 13525, 24 h; how it was run: as §1
# [3] = test system: Bacillus subtilis; assay: Antibacterial activity against Bacillus subtilis ATCC 6633 after 24 hrs by MTT assay; type: functional; settings: ATCC 6633, 24 h; how it was run: as §1
# [4] = test system: Staphylococcus aureus; assay: Antibacterial activity against Staphylococcus aureus ATCC 6538 after 24 hrs by MTT assay; type: functional; settings: ATCC 6538, 24 h; how it was run: as §1
# [5] = Inhibition of Escherichia coli N-terminal His-tagged FabH expressed in Escherichia coli BL21(DE3) using [3H]-acetyl-CoA after 25 mins by liquid scintillation counting
# How it was run: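 His-tagged E. coli FabH was expressed with IPTG induction, purified on Ni-NTA and stored in Tris pH 7.6 with DTT and glycerol. Assay in 20 mM sodium phosphate pH 7.0 with 0.5 mM DTT, 0.25 mM MgCl₂, […] ACPS-converted holo-ACP and 1 nM FabH. Started with 25 μM acetyl-CoA plus [³H]acetyl-CoA, run 25 min, stopped with TCA; pellet counted by scintillation. Inhibitors added in DMSO (final ≤2%) for IC50.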
# [6] = Toxicity in RBC assessed as hemolysis; type: cell-based; settings: erythrocyte
SMILES,MIC [1] [µg/mL],MIC [2] [µg/mL],MIC [3] [µg/mL],MIC [4] [µg/mL],IC50 [5] [µM],MHC [6] [µg/mL]
O=[N+]([O-])c1ccccc1/C=N/c1ccc(NC(=S)Nc2ccccc2)cc1,> 100,> 100,50,25,,
S=C(Nc1ccccc1)Nc1ccc(/N=C/c2ccc(Br)cc2)cc1,25,25,50,50,40.8,> 10000
S=C(Nc1ccccc1)Nc1ccc(/N=C/c2ccc(Cl)cc2Cl)cc1,12.5,25,12.5,12.5,30.4,> 10000
Oc1c(Br)cc(Br)cc1/C=N/c1ccc(NC(=S)Nc2ccccc2)cc1,> 100,> 100,> 100,> 100,,
CC1(C)S[C@@H]2[C@H](NC(=O)Cc3ccccc3)C(=O)N2[C@H]1C(=O)O [PENICILLIN G],3.13,6.25,1.56,6.25,,
Oc1ccc(Br)cc1/C=N/c1ccccc1NC(=S)Nc1ccccc1,> 100,> 100,> 100,> 100,,
S=C(Nc1ccccc1)Nc1ccccc1/N=C/c1ccc(Cl)cc1,> 100,> 100,> 100,> 100,,
Oc1ccc(Cl)cc1/C=N/c1ccc(NC(=S)Nc2ccccc2)cc1,6.25,6.25,12.5,12.5,12.8,> 10000
Cc1ccc(/C=N/c2ccc(NC(=S)Nc3ccccc3)cc2)cc1,12.5,25,25,25,25.9,> 10000
Oc1ccccc1/C=N/c1ccccc1NC(=S)Nc1ccccc1,> 100,> 100,> 100,> 100,,
Fc1ccc(/C=N/c2ccc(NC(=S)Nc3ccccc3)cc2)cc1,50,50,50,25,,
NC[C@H]1O[C@H](O[C@H]2[C@H](O)[C@@H](O[C@H]3O[C@H](CO)[C@@H](O)[C@H](N)[C@H]3O)[C@H](N)C[C@@H]2N)[C@H](N)[C@@H](O)[C@@H]1O [BEKANAMYCIN],1.56,3.13,0.39,3.13,,
S=C(Nc1ccccc1)Nc1ccc(/N=C/c2ccc(Cl)cc2)cc1,6.25,3.13,12.5,6.25,15.6,> 10000
S=C(Nc1ccccc1)Nc1ccccc1/N=C/c1ccc(Br)cc1,> 100,> 100,50,> 100,,
S=C(Nc1ccccc1)Nc1ccc(/N=C/c2ccc(OCc3ccccc3)cc2)cc1,1.56,3.13,6.25,3.13,4.3,> 10000
Oc1ccc(Cl)cc1/C=N/c1ccccc1NC(=S)Nc1ccccc1,3.13,3.13,12.5,6.25,9.5,> 10000
Oc1ccccc1/C=N/c1ccc(NC(=S)Nc2ccccc2)cc1,12.5,6.25,25,6.25,28.7,> 10000
Fc1ccccc1/C=N/c1ccc(NC(=S)Nc2ccccc2)cc1,> 100,> 100,> 100,> 100,,
COc1ccc(/C=N/c2ccccc2NC(=S)Nc2ccccc2)cc1,> 100,> 100,> 100,> 100,,
O=[N+]([O-])c1ccc(/C=N/c2ccc(NC(=S)Nc3ccccc3)cc2)cc1,25,50,50,50,,
Oc1ccc(Br)cc1/C=N/c1ccc(NC(=S)Nc2ccccc2)cc1,25,25,50,50,39,> 10000
COc1cccc(/C=N/c2ccc(NC(=S)Nc3ccccc3)cc2)c1,50,25,25,50,48.1,> 10000
Oc1c(Br)cc(Br)cc1/C=N/c1ccccc1NC(=S)Nc1ccccc1,> 100,> 100,> 100,> 100,,
S=C(Nc1ccccc1)Nc1ccc(/N=C/c2cccc(Br)c2)cc1,> 100,> 100,> 100,> 100,,
